For four compounds, IC50 results are on record in ChEMBL document CHEMBL4177531, “Cytotoxic Naphthoquinone and Azaanthraquinone Derivatives from an Endophytic Fusarium solani” (J Nat Prod, 2017).

For one assay, the system named is MDA-MB-231. The experiment in a line: Cytotoxicity against human MDA-MB-231 cells assessed as reduction in cell viability incubated for 96 hrs by MTT assay. Format: functional, cell-based. The settings on record: MDA-MB-231, 96 h. In a few lines: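 Triple-negative breast line MDA MB231 was grown as monolayer at 37 °C under humidified 5% CO2 and plated at 5000–20 000 cells/well depending on line. After 24 h, compound was added in triplicate, with doxorubicin as positive control. Cells were exposed continuously for 96 h, then MTT colorimetry read at 570 nm. IC50 came from dose–response fitting.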
For orientation: Formazan colour is commonly taken as a measure of viable cells.

A further assay relates to HeLa. The experiment in a line: Cytotoxicity against human HeLa cells assessed as reduction in cell viability incubated for 96 hrs by MTT assay. It counts as functional, cell-based. The method in brief:
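HeLa monolayers kept in DMEM with 10% v/v FBS and 2 mM L-glutamine at 37 °C under humidified 5% CO2. Cells were seeded at 5000–20 000 per well and preincubated 24 h. Compound was added in triplicate, with doxorubicin as positive control. After 96 h continuous exposure, viability was read by MTT absorbance at 570 nm. IC50 came from dose–response analysis.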

The subject of another assay is MIA PaCa-2. The experiment in a line: Cytotoxicity against human MIAPaCa2 cells assessed as reduction in cell viability incubated for 96 hrs by MTT assay. Format: functional, cell-based. Conditions: MIA PaCa-2, 96 h. In a few lines: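 Pancreatic adenocarcinoma MIA PaCa2 cells were cultured in DMEM plus 2 mM L-glutamine and 10% FBS at 37 °C, 5% CO2. Cells were seeded at 5000–20 000 per well and rested 24 h, then dosed in triplicate for 96 h continuous exposure, with doxorubicin as positive control. Read-out was MTT absorbance at 570 nm; IC50 was derived by dose–response analysis.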

The next assay deals with NCI-H1975. The experiment in a line: Cytotoxicity against human NCI-H1975 cells assessed as reduction in cell viability incubated for 96 hrs by MTT assay. Format: functional, cell-based. Conditions: NCI-H1975, 96 h. In a few lines:
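NSCLC NCI H1975 cells were maintained in RPMI 1640 with 10% v/v FBS and 1% penicillin–streptomycin at 37 °C, humidified 5% CO2. Cells were seeded at 5000–20 000 per well, given 24 h, then dosed in triplicate for 96 h with doxorubicin as positive control. Viability was measured by MTT at 570 nm, and IC50 was obtained from dose–response curves.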

For a further assay, the system named is WI-38. The experiment in a line: Cytotoxicity against human WI38 cells assessed as reduction in cell viability incubated for 96 hrs by MTT assay. It counts as cell-based. The settings on record: WI-38, 96 h. The method in brief: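 WI 38 cells were grown in DMEM with 2 mM L-glutamine, 1× nonessential amino acids, 1% penicillin–streptomycin and 15% FBS at 37 °C, 5% CO2. Cells were plated at 5000–20 000 per well, then 24 h later dosed in triplicate and exposed continuously for 96 h. Read-out was MTT absorbance at 570 nm, with IC50 from dose–response analysis.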

As usually defined, the IC50 is the concentration needed to halve the response being measured. Consider `COc1cccc2c1C(=O)c1c(O)c3c(c(O)c1C2=O)C[C@@](O)(C(=O)CO)C[C@@H]3O[C@H]1C[C@H](N)[C@H](O)[C@H](C)O1` [DOXORUBICIN], for which the IC50 was 70 nM with MDA-MB-231; 50 nM with HeLa; 40 nM with MIA PaCa-2; 30 nM with NCI-H1975; 0.35 µM in the assay with WI-38.

For the compound `COc1cc(O)c2c(c1)C(=O)C1=C(COC(C)(O)C1)C2=O` (stereo not given), the half-inhibitory concentration (IC50) in the assay with MDA-MB-231 amounted to 30700 nM; with HeLa it was 10300 nM; with MIA PaCa-2, 20500 nM; in the assay on NCI-H1975, 27700 nM; with WI-38 it was 54.3 µM.

In the case of `COc1c(O)cc(O)c2c1C(=O)c1cc(C)ncc1C2=O`, the IC50 with MDA-MB-231 was 730 nM; in the assay with HeLa, 710 nM; with MIA PaCa-2, 640 nM; in the assay on NCI-H1975, 340 nM; in the assay on WI-38 it was 6.42 µM.

In the case of `COc1cc(O)cc2c1C(=O)c1cnc(C)cc1C2=O`, the half-inhibitory concentration (IC50) was 1510 nM in the assay on MDA-MB-231; 960 nM in the assay on HeLa; 980 nM in the assay on MIA PaCa-2; 610 nM with NCI-H1975; 5.84 µM in the assay on WI-38.
